Measurements from ChEMBL document CHEMBL4138126, “Synthesis, antiproliferative, anti-tubulin activity, and docking study of new 1,2,4-triazoles as potential combretastatin analogues” (Eur J Med Chem, 2017).

Legend:
[1] = test system: EKVX; assay: Growth inhibition of human EKVX cells assessed as cell growth at 10 uM after 48 hrs by sulforhodamine B assay; type: functional; conditions: read-out: Activity
Procedure, shortened: (§1)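 NCI 60-cell-line panel screen (nine cancer types). Compounds added at single concentration 10^-5 M, cultures incubated 48 h; growth inhibition percentages reported.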

[2] = test system: SK-OV-3; assay: Growth inhibition of human SKOV3 cells assessed as cell growth at 10 uM after 48 hrs by sulforhodamine B assay; type: functional; conditions: SK-OV-3, 48 h, read-out: Activity; procedure, shortened: as §1
[3] = test system: Hs-578T; assay: Growth inhibition of human Hs 578T cells assessed as cell growth at 10 uM after 48 hrs by sulforhodamine B assay; type: functional; conditions: read-out: Activity; procedure, shortened: as §1
[4] = test system: DU-145; assay: Growth inhibition of human DU145 cells assessed as cell growth at 10 uM after 48 hrs by sulforhodamine B assay; type: functional; conditions: DU-145, 48 h, read-out: Activity; procedure, shortened: as §1
[5] = test system: Malme-3M; assay: Growth inhibition of human MALME-3M cells assessed as cell growth at 10 uM after 48 hrs by sulforhodamine B assay; type: functional; conditions: read-out: Activity; procedure, shortened: as §1
[6] = test system: MDA-MB-468; assay: Growth inhibition of human MDA-MB-468 cells assessed as cell growth at 10 uM after 48 hrs by sulforhodamine B assay; type: functional; conditions: MDA-MB-468, 48 h, read-out: Activity; procedure, shortened: as §1
[7] = test system: SNB-75; assay: Growth inhibition of human SNB75 cells assessed as cell growth at 10 uM after 48 hrs by sulforhodamine B assay; type: functional; conditions: SNB-75, 48 h, read-out: Activity
Procedure, shortened: (§2)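 NCI 60-cell-line panel from nine tumour types (leukaemia, lung, colon, CNS, melanoma, ovarian, renal, prostate, breast). Each compound was added at one single concentration, and cultures were incubated for 48 h. Results are reported as percent growth inhibition.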

[8] = test system: SR; assay: Growth inhibition of human SR cells assessed as cell growth at 10 uM after 48 hrs by sulforhodamine B assay; type: functional; conditions: read-out: Activity; procedure, shortened: as §2
[9] = test system: MDA-MB-435; assay: Growth inhibition of human MDA-MB-435 cells assessed as cell growth at 10 uM after 48 hrs by sulforhodamine B assay; type: functional; conditions: MDA-MB-435, 48 h, read-out: Activity; procedure, shortened: as §1
[10] = test system: A549; assay: Growth inhibition of human A549/ATCC cells assessed as cell growth at 10 uM after 48 hrs by sulforhodamine B assay; type: functional; conditions: A549, 48 h, read-out: Activity; procedure, shortened: as §1
[11] = test system: HL-60(TB); assay: Growth inhibition of human HL-60(TB) cells assessed as cell growth at 10 uM after 48 hrs by sulforhodamine B assay; type: functional; conditions: HL-60, 48 h, read-out: Activity
Procedure, shortened: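 Screened by the NCI in its 60-cell-line panel covering nine cancer types, including leukemia. Compounds were added at a single concentration, and the cultures were incubated for 48 h. Results are reported as percent growth inhibition.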

[12] = test system: NCI-H23; assay: Growth inhibition of human NCI-H23 cells assessed as cell growth at 10 uM after 48 hrs by sulforhodamine B assay; type: functional; conditions: NCI-H23, 48 h, read-out: Activity; procedure, shortened: as §1
[13] = test system: RPMI-8226; assay: Growth inhibition of human RPMI8226 cells assessed as cell growth at 10 uM after 48 hrs by sulforhodamine B assay; type: functional; conditions: RPMI-8226, 48 h, read-out: Activity; procedure, shortened: as §1
[14] = test system: OVCAR-3; assay: Growth inhibition of human OVCAR3 cells assessed as cell growth at 10 uM after 48 hrs by sulforhodamine B assay; type: functional; conditions: OVCAR-3, 48 h, read-out: Activity; procedure, shortened: as §1
[15] = test system: A498; assay: Growth inhibition of human A498 cells assessed as cell growth at 10 uM after 48 hrs by sulforhodamine B assay; type: functional; conditions: A498, 48 h, read-out: Activity; procedure, shortened: as §1
[16] = test system: RXF 393; assay: Growth inhibition of human RXF393 cells assessed as cell growth at 10 uM after 48 hrs by sulforhodamine B assay; type: functional; conditions: RXF 393, 48 h, read-out: Activity; procedure, shortened: as §1
[17] = test system: ACHN; assay: Growth inhibition of human ACHN cells assessed as cell growth at 10 uM after 48 hrs by sulforhodamine B assay; type: functional; conditions: read-out: Activity; procedure, shortened: as §1
[18] = test system: NCI-H460; assay: Growth inhibition of human NCI-H460 cells assessed as cell growth at 10 uM after 48 hrs by sulforhodamine B assay; type: functional; conditions: NCI-H460, 48 h, read-out: Activity; procedure, shortened: as §1
[19] = test system: HepG2; assay: Cytotoxicity in human HepG2 cells assessed as reduction in cell viability incubated for 48 hrs by MTT assay; type: functional, cell-based; conditions: HepG2, 48 h
Procedure, shortened: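 HepG2 and HL60 (ATCC) grown in DMEM with 10% FBS, 2 mM L-glutamine, penicillin/streptomycin, amphotericin B at 37 °C, 5% CO2. Samples dissolved in DMSO, diluted thousandfold in assay. Cells seeded in serum-free medium, treated with serial concentrations 48 h; MTT 4 h, formazan dissolved in acidified isopropanol, A570. Triplicates averaged; viability relative to untreated/vehicle control.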

[20] = test system: BT-549; assay: Growth inhibition of human BT549 cells assessed as cell growth at 10 uM after 48 hrs by sulforhodamine B assay; type: functional; conditions: BT-549, 48 h, read-out: Activity; procedure, shortened: as §1
[21] = test system: HCT-15; assay: Growth inhibition of human HCT15 cells assessed as cell growth at 10 uM after 48 hrs by sulforhodamine B assay; type: functional; conditions: HCT-15, 48 h, read-out: Activity; procedure, shortened: as §1
[22] = test system: UO-31; assay: Growth inhibition of human UO31 cells assessed as cell growth at 10 uM after 48 hrs by sulforhodamine B assay; type: functional; conditions: UO-31, 48 h, read-out: Activity; procedure, shortened: as §2
[23] = test system: SNB-19; assay: Growth inhibition of human SNB19 cells assessed as cell growth at 10 uM after 48 hrs by sulforhodamine B assay; type: functional; conditions: SNB-19, 48 h, read-out: Activity; procedure, shortened: as §2
[24] = test system: CCRF-CEM; assay: Growth inhibition of human CCRF-CEM cells assessed as cell growth at 10 uM after 48 hrs by sulforhodamine B assay; type: functional; conditions: read-out: Activity; procedure, shortened: as §1
[25] = test system: HCT-116; assay: Growth inhibition of human HCT116 cells assessed as cell growth at 10 uM after 48 hrs by sulforhodamine B assay; type: functional; conditions: HCT-116, 48 h, read-out: Activity; procedure, shortened: as §1
[26] = test system: MOLT-4; assay: Growth inhibition of human MOLT4 cells assessed as cell growth at 10 uM after 48 hrs by sulforhodamine B assay; type: functional; conditions: MOLT-4, 48 h, read-out: Activity; procedure, shortened: as §1
[27] = test system: HOP-62; assay: Growth inhibition of human HOP62 cells assessed as cell growth at 10 uM after 48 hrs by sulforhodamine B assay; type: functional; conditions: HOP-62, 48 h, read-out: Activity; procedure, shortened: as §1
[28] = test system: MDA-MB-231; assay: Growth inhibition of human MDA-MB-231 cells assessed as cell growth at 10 uM after 48 hrs by sulforhodamine B assay; type: functional; conditions: MDA-MB-231, 48 h, read-out: Activity; procedure, shortened: as §1
[29] = test system: HT-29; assay: Growth inhibition of human HT-29 cells assessed as cell growth at 10 uM after 48 hrs by sulforhodamine B assay; type: functional; conditions: HT-29, 48 h, read-out: Activity; procedure, shortened: as §1
[30] = test system: NCI/ADR-RES; assay: Growth inhibition of human NCI-ADR-RES cells assessed as cell growth at 10 uM after 48 hrs by sulforhodamine B assay; type: functional; conditions: read-out: Activity; procedure, shortened: as §1
[31] = test system: OVCAR-5; assay: Growth inhibition of human OVCAR5 cells assessed as cell growth at 10 uM after 48 hrs by sulforhodamine B assay; type: functional; conditions: OVCAR-5, 48 h, read-out: Activity; procedure, shortened: as §1
[32] = test system: IGROV-1; assay: Growth inhibition of human IGROV1 cells assessed as cell growth at 10 uM after 48 hrs by sulforhodamine B assay; type: functional; conditions: IGROV-1, 48 h, read-out: Activity; procedure, shortened: as §1

Row | SMILES | growth at 10 µM [1] | growth at 10 µM [2] | growth at 10 µM [3] | growth at 10 µM [4] | growth at 10 µM [5] | growth at 10 µM [6] | growth at 10 µM [7] | growth at 10 µM [8] | growth at 10 µM [9] | growth at 10 µM [10] | growth at 10 µM [11] | growth at 10 µM [12] | growth at 10 µM [13] | growth at 10 µM [14] | growth at 10 µM [15] | growth at 10 µM [16] | growth at 10 µM [17] | growth at 10 µM [18] | IC50 [19] | growth at 10 µM [20] | further results
1 | CCOc1ccc(-n2nc(C(=O)Nc3cccc(OC)c3)nc2-c2cc(OC)c(OC)c(OC)c2)cc1 | 77.7% | 96.5% | 73.2% | 94.8% | 91.7% | 93.4% | 68.1% | 52.6% | 86.8% | 68.2% | 87.5% | 85.9% | 27.9% | 78.7% | 78.8% | 90.2% | 77.9% | 79.3% | 36.8 µM | 72.3% | growth at 10 µM [21]: 74.3%; growth at 10 µM [22]: 50.9%; growth at 10 µM [23]: 83.9%; growth at 10 µM [24]: 51.9%; growth at 10 µM [25]: 67.3%; growth at 10 µM [26]: 62.5%; growth at 10 µM [27]: 91.9%; growth at 10 µM [28]: 55.1%; growth at 10 µM [29]: 78.3%; growth at 10 µM [30]: 77.5%; growth at 10 µM [31]: 95.5%; growth at 10 µM [32]: 90.7%
2 | CCOc1ccc(-n2nc(C(=O)Nc3cc(F)cc(F)c3)nc2-c2cc(OC)c(OC)c(OC)c2)cc1 | 85.8% | 93% | 75.5% | 98.2% | 97.5% | 77% | 58% | 61.8% | 91% | 73.8% | 96.1% | 84% | 69.4% | 93.6% | 56% | 88.2% | 82.7% | 94.7% | 36.5 µM | 101% | growth at 10 µM [21]: 77.9%; growth at 10 µM [22]: 53.5%; growth at 10 µM [23]: 73.3%; growth at 10 µM [24]: 84.1%; growth at 10 µM [25]: 95.2%; growth at 10 µM [26]: 63.9%; growth at 10 µM [27]: 95%; growth at 10 µM [28]: 64.3%; growth at 10 µM [29]: 89%; growth at 10 µM [30]: 81.7%; growth at 10 µM [31]: 98.8%; growth at 10 µM [32]: 85.1%
3 | COc1cccc(-n2nc(C(=O)NCc3ccccc3OC)nc2-c2cc(OC)c(OC)c(OC)c2)c1 | 91.1% | 96.7% | 99.9% | 106% | 99.7% | 99.9% | 63% | 93.8% | 90.8% | 92.8% | 103% | 90.7% | 100% | 101% | 104% | 107% | 106% | 111% | 1.67 µM | 103% | growth at 10 µM [21]: 96.8%; growth at 10 µM [22]: 59.1%; growth at 10 µM [23]: 100%; growth at 10 µM [24]: 107%; growth at 10 µM [25]: 102%; growth at 10 µM [26]: 103%; growth at 10 µM [27]: 85.9%; growth at 10 µM [28]: 93%; growth at 10 µM [29]: 81.3%; growth at 10 µM [30]: 77.4%; growth at 10 µM [31]: 113%; growth at 10 µM [32]: 88.5%
4 | CCOc1ccc(-n2nc(C(=O)Nc3cc(OC)c(OC)c(OC)c3)nc2-c2cc(OC)c(OC)c(OC)c2)cc1 | 96.1% | 99.7% | 65.6% | 99.1% | 85.2% | 82% | 65.6% | 40.7% | 79.6% | 86.9% | 98.2% | 85% | 55.7% | 86.9% | 67.3% | 83.8% | 85.7% | 92.1% | 37.8 µM | 91.5% | growth at 10 µM [21]: 82.1%; growth at 10 µM [22]: 52.6%; growth at 10 µM [23]: 82.1%; growth at 10 µM [24]: 66.5%; growth at 10 µM [25]: 75.8%; growth at 10 µM [26]: 67.5%; growth at 10 µM [27]: 95.7%; growth at 10 µM [28]: 50.5%; growth at 10 µM [29]: 84.6%; growth at 10 µM [30]: 85.8%; growth at 10 µM [31]: 102%; growth at 10 µM [32]: 90.8%
